# Experimental data taken from PMC8883152 (Translational Vision Science & Technology, 2022).
# Legend:
# Assay type in all cases: in vivo, C57BL/6 mice
# [1] = tested on: fibronectin and α-SMA expression in the TM; conditions: after 21 days treatment
# Outline: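 Eye sections from dexamethasone-induced hypertensive C57BL/6 mice (21 days of topical dosing) were used. Sections were incubated overnight at room temperature with fibronectin and α-SMA antibodies (1:200) and washed in 0.1 M PBST. Fluorescent secondary antibodies (1:500) were applied for 1 h. Sections were DAPI-counterstained and imaged by fluorescence microscopy focused on the trabecular meshwork.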
# [2] = tested on: RGCs; test: Hematoxylin and eosin staining of retinal sections; conditions: after 21 days treatment, H&E retinal cross-sections
# Outline: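 In dexamethasone-induced hypertensive C57BL/6 mice treated topically for 21 days, eyes were enucleated after euthanasia and fixed in 10% formalin for 24 h. They were paraffin-embedded and sectioned. Retinal sections were stained with hematoxylin (0.1% plus 10% ammonium) for 3–5 min, then 1% eosin Y for 1 min. Slides were dehydrated through ethanol and xylene and scanned to assess RGCs.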
# [3] = tested on: MMP-2/TIMP-2 and MMP-9/TIMP-1 ratios; conditions: retinal extracts, normalized to α-tubulin
# Outline: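 Three mice per group were used (dexamethasone-induced hypertension, 21 days of topical dosing). Retinas were homogenised in RIPA buffer (pH 8.0) and centrifuged at 14,000g for 30 min at 4°C. Protein (10 µg/lane) was run on 10% SDS-PAGE and blotted. Membranes were probed overnight at room temperature for MMP-2, MMP-9, TIMP-1 and TIMP-2. Bands were detected by ECL densitometry and normalised to α-tubulin, and MMP-2/TIMP-2 and MMP-9/TIMP-1 ratios were calculated.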
# [4] = tested on: Dex-induced OHT mouse model; test: Electroretinography; conditions: day 21, compared with vehicle-treated group
# Outline: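 Male C57BL/6 mice (11 weeks) received 0.1% dexamethasone eye drops (20 µL/eye) in both eyes three times daily for 2 weeks, continued through dosing. Test compound (0.04% BID), latanoprost (0.005% QD) or both were then given topically for 21 days, doses 5 min apart. ERG was run on both eyes of dark-adapted anaesthetised mice on days 0 and 21. A single white 0.3 log cd·s/m2 flash was used, and b-wave amplitude was measured.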
# [5] = tested on: Dex-induced OHT mouse model; test: IOP in dexamethasone-induced ocular hypertension mouse model; conditions: HL3501 0.04% BID, latanoprost 0.005% QD, or both
# Outline: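 IOP was read with a rebound tonometer on days 0, 1, 3, 5, 7, 10, 14, 17 and 21 in male C57BL/6 mice. Ocular hypertension was pre-induced by 0.1% dexamethasone (20 µL/eye, three times daily, 2 weeks; maintained throughout). Drops were test compound 0.04% BID, latanoprost 0.005% QD, or both 5 min apart, for 21 days. Groups had 8–10 mice. Basal IOP was taken before dexamethasone.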
compound,measurement,setting,value
"CC(C)OC(=O)CCC/C=C\C[C@@H]1[C@@H](CC[C@@H](O)CCc2ccccc2)[C@H](O)C[C@@H]1O [Latanoprost, latanoprost]",Fibronectin and α-SMA expression in the TM compared with vehicle (in words),[1],suppressed
same,RGC loss (in words),[2],less affected by RGC loss
same,MMP-2/TIMP-2 ratio (in words),[3],increased
same,MMP-9/TIMP-1 ratio (in words),[3],increased
same,b-wave values on day 21 (in words),[4],did not decrease as much
same,IOP effect over 3 weeks in Dex-induced OHT mouse model (in words),[5],consistent IOP-lowering effect
